Values after ≈ are worked out from the molar mass of the structure shown.

Series [1] relates to Staphylococcus aureus. Put plainly: Antibacterial activity against methicillin-resistant Staphylococcus aureus ATCC 33591. The class given is functional. A digest of the protocol:
(§1)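 Broth microdilution in TSB. Strains were grown 16 h, subcultured 6 h to log phase, then diluted to 10^6 CFU/mL by OD600. Compound came from a 5 mg/mL DMSO stock diluted in TSB and serially diluted, top final concentration 25 μg/mL. MIC was the lowest concentration giving complete growth inhibition. Done ≥3 times in duplicate.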

The test system of series [2] is Staphylococcus epidermidis. Put plainly: Antibacterial activity against methicillin-resistant Staphylococcus epidermidis RP62A. The class given is functional. A digest of the protocol:
as §1

The subject of another series is Escherichia coli. Put plainly: Antibacterial activity against Escherichia coli ATCC 25922. Format: functional. Put shortly: (§2)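 Broth microdilution in TSB. Stocks at 5 mg/mL in DMSO diluted with TSB to 100 μg/mL, then serially diluted; highest test concentration 25 μg/mL. Bacteria grown 16 h, subcultured 6 h to log phase, adjusted to 10^6 CFU/mL by OD600. MIC = lowest concentration giving complete growth inhibition. At least three repeats, each in duplicate.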

A further series concerns Klebsiella pneumoniae. Nature of the series: Antibacterial activity against Klebsiella pneumoniae ATCC 13383. The class given is functional. Put shortly: as §2
Series [3] is described as follows: Hemolytic activity against mouse RBC measured after 1 hr by microplate reader analysis. Format: ADME, cell-based, Erythrocyte. Particulars: mouse red blood cells (erythrocytes). A digest of the protocol:
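Mouse red blood cells collected by centrifugation (500–700g, 10 min), washed three times in PBS, and diluted 20-fold in PBS. Mixed with 2-fold serial dilutions of compound (starting at 1 mg/mL in PBS) and incubated 1 h at 37 °C. After centrifugation, supernatant absorbance read at 540 nm. % hemolysis calculated relative to PBS (0%) and 2% Triton (100%). At least three repeats in duplicate.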

A short description of series [4]: Selectivity ratio of HC50 for hemolytic activity against mouse RBC to MIC for methicillin-resistant Staphylococcus aureus. The class given is toxicity. The note with it: mouse red blood cells (erythrocytes). Put shortly: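 Mouse RBCs were washed three times in PBS and diluted in 20 volumes of PBS. They were mixed with compound 2-fold serially diluted from 1 mg/mL in PBS, incubated 1 h at 37 °C, then centrifuged; supernatant read at A540. % hemolysis was calculated against PBS (0%) and 2% Triton (100%). Done ≥3 times in duplicate. HC50 was divided by the MRSA MIC.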

Series [5] has as its system Staphylococcus aureus. Put plainly: Antibacterial activity against methicillin-resistant Staphylococcus aureus ATCC 33591 assessed as ratio of MIC after and before 13 serial passages. Format: functional. A digest of the protocol:
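Serial-passage resistance test. A first MIC was run by TSB broth microdilution. Bacteria from the well after the last clear well were resuspended to about 10^6 CFU/mL for the next MIC. This was repeated for 13 passages.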

In general, MIC refers to the least concentration at which growth counts as inhibited. Read a low MIC as greater potency. For orientation: HC50 means the concentration that lyses half of the red blood cells. Read a low HC50 as more damage to red cells. As to `CCCCCCCCCC(=O)N[C@@H](Cc1ccccc1)CN1CC(=O)N(c2ccc(N3CN(C[C@H](Cc4ccccc4)NC(=O)CCCCCCCCC)CC3=O)cc2)C1`, the MIC (in the series on Staphylococcus aureus [1]; in series [2]; with Escherichia coli; in the series on Klebsiella pneumoniae) was more than 25 µg/mL throughout. Further, the HC50 at 1 h in series [3] was more than 250 µg/mL.
Regarding `CCCCCCCC(=O)N[C@@H](CCCCN)CN1CC(=O)N(c2ccc(N3CN(C[C@H](CCCCN)NC(=O)CCCCCCC)CC3=O)cc2)C1`, the MIC (against Staphylococcus aureus [1]; in series [2]; in the series on Escherichia coli; in the series with Klebsiella pneumoniae) was more than 25 µg/mL throughout. The HC50 at 1 h in series [3] was more than 250 µg/mL.
On to `CCCCCCCCCCCC(=O)N[C@@H](CCCCN)CN1CC(=O)N(c2ccc(N3CN(C[C@H](CCCCN)NC(=O)CCCCCCCCCCC)CC3=O)cc2)C1`, for which the MIC against Staphylococcus aureus [1] is 1 µg/mL (≈ 1.19 µM); in series [2] it was 2 µg/mL (≈ 2.38 µM); against Escherichia coli it was more than 25 µg/mL; in the series on Klebsiella pneumoniae it was more than 25 µg/mL. In series [3], this compound showed an HC50 at 1 h of more than 250 µg/mL. For the same compound, in series [4], the selectivity ratio was more than 250.
On to `CCCCCCCCCC(=O)N[C@@H](CCCCNC(=N)N)CN1CC(=O)N(c2ccc(N3CN(C[C@H](CCCCNC(=N)N)NC(=O)CCCCCCCCC)CC3=O)cc2)C1`, for which the MIC was 1 µg/mL (≈ 1.15 µM) with Staphylococcus aureus [1], 5 µg/mL (≈ 5.77 µM) in series [2], more than 25 µg/mL against Escherichia coli and 5 µg/mL (≈ 5.77 µM) with Klebsiella pneumoniae. The compound further displayed an HC50 at 1 h in series [3] of 125 µg/mL. The selectivity ratio in series [4] came out at 125.
Consider `NCCCC[C@@H](CN1CC(=O)N(c2ccc(N3CN(C[C@H](CCCCN)NC(=O)CC45C[C@H]6C[C@@H](C4)C[C@@H](C5)C6)CC3=O)cc2)C1)NC(=O)CC12C[C@H]3C[C@@H](C1)C[C@@H](C2)C3`, for which the MIC (against Staphylococcus aureus [1]; in series [2]; in the series on Escherichia coli; against Klebsiella pneumoniae) was more than 25 µg/mL each time. Moreover, the HC50 at 1 h in series [3] was more than 250 µg/mL.
As to `CCCCCC(=O)N[C@@H](CCCCN)CN1CC(=O)N(c2ccc(N3CN(C[C@H](CCCCN)NC(=O)CCCCC)CC3=O)cc2)C1`, the MIC (against Staphylococcus aureus [1]; in series [2]; in the series with Escherichia coli; with Klebsiella pneumoniae) was more than 25 µg/mL in each case. Also, the HC50 at 1 h in series [3] is more than 250 µg/mL.
Regarding `CCCCCCCCCC(=O)N[C@@H](CCCCN)CNCC(=O)Nc1ccc(NC(=O)CNC[C@H](CCCCN)NC(=O)CCCCCCCCC)cc1`, the MIC is 2 µg/mL (≈ 2.63 µM) against Staphylococcus aureus [1], 2 µg/mL (≈ 2.63 µM) in series [2], more than 25 µg/mL in the series with Escherichia coli and more than 25 µg/mL with Klebsiella pneumoniae. The HC50 at 1 h in series [3] is more than 250 µg/mL. The selectivity ratio in series [4] is more than 125.
Regarding `CCCCCCCCCCCCCCCC(=O)N[C@@H](CCCCN)CN1CC(=O)N(c2ccc(N3CN(C[C@H](CCCCN)NC(=O)CCCCCCCCCCCCCCC)CC3=O)cc2)C1`, the minimal inhibitory concentration (MIC) (with Staphylococcus aureus [1]; in series [2]; against Escherichia coli; against Klebsiella pneumoniae) was more than 25 µg/mL each time. Also, the HC50 at 1 h in series [3] was more than 250 µg/mL.
For the compound `CCn1cc(C(=O)O)c(=O)c2cc(F)c(N3CCNCC3)cc21` [NORFLOXACIN], the Ratio with Staphylococcus aureus [5] is more than 22.
For the compound `NCCCC(=O)N[C@@H](Cc1ccccc1)CN1CC(=O)N(c2ccc(N3CN(C[C@H](Cc4ccccc4)NC(=O)CCCN)CC3=O)cc2)C1`, the MIC (against Staphylococcus aureus [1]; in series [2]; against Escherichia coli; against Klebsiella pneumoniae) was more than 25 µg/mL throughout. The HC50 at 1 h in series [3] was more than 250 µg/mL.
In the case of `O=C(O)c1cn(C2CC2)c2cc(N3CCNCC3)c(F)cc2c1=O` [CIPROFLOXACIN], the MIC was 0.15 µg/mL (≈ 0.453 µM) in the series on Staphylococcus aureus [1], 0.15 µg/mL (≈ 0.453 µM) in series [2], 0.07 µg/mL (≈ 0.211 µM) with Escherichia coli and 0.3 µg/mL (≈ 0.905 µM) with Klebsiella pneumoniae.
Turning to `NCCCC[C@@H](CN1CC(=O)N(c2ccc(N3CN(C[C@H](CCCCN)NC(=O)Cc4ccc5ccccc5c4)CC3=O)cc2)C1)NC(=O)Cc1ccc2ccccc2c1`, the MIC (in the series on Staphylococcus aureus [1]; in series [2]; in the series on Escherichia coli; with Klebsiella pneumoniae) was more than 25 µg/mL each time. In series [3], this compound registered an HC50 at 1 h of more than 250 µg/mL.
In the case of `CCCCCCCCCCCCCC(=O)N[C@@H](CCCCN)CN1CC(=O)N(c2ccc(N3CN(C[C@H](CCCCN)NC(=O)CCCCCCCCCCCCC)CC3=O)cc2)C1`, the MIC (in the series with Staphylococcus aureus [1]; in series [2]; against Escherichia coli; against Klebsiella pneumoniae) was more than 25 µg/mL each time. The compound also returned an HC50 at 1 h in series [3] of more than 250 µg/mL.
For `N=C(N)NCCCC[C@@H](CN1CC(=O)N(c2ccc(N3CN(C[C@H](CCCCNC(=N)N)NC(=O)CC45C[C@H]6C[C@@H](C4)C[C@@H](C5)C6)CC3=O)cc2)C1)NC(=O)CC12C[C@H]3C[C@@H](C1)C[C@@H](C2)C3`, the MIC was 1 µg/mL (≈ 1.1 µM) in the series on Staphylococcus aureus [1], 2 µg/mL (≈ 2.19 µM) in series [2], more than 25 µg/mL against Escherichia coli and more than 25 µg/mL against Klebsiella pneumoniae. This compound also showed an HC50 at 1 h in series [3] of 250 µg/mL. For the same compound, the selectivity ratio in series [4] came out at 250.
